The source of these data is PMC11646436 (International Journal of Nanomedicine, 2024).

Molecules are shown by their SMILES.

The subject of data set [1] is AsPC-1 cells. In words: Transwell cell invasion assay. To be noted: AsPC-1, 1 μM, 48 h. The format is cell-based, Human. In outline: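 AsPC-1 cells (1×10^4) were placed in serum-free medium in the upper chamber of 8-μm-pore transwells, with complete medium below, and treated with 1 μM test compound for 48 h. Cells on the upper membrane surface were swabbed off. Cells on the lower surface were stained with 0.5% crystal violet and counted per field under bright-field microscopy. Mean ± SD, n = 3.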

Data set [2] concerns AsPC-1-luc orthotopic xenograft. Put plainly: Pharmacodynamics in AsPC-1-luc orthotopic xenograft model. The data set is classed as in vivo, BALB/c nude mice. The method, boiled down: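 AsPC-1-luc cells were grown in RPMI-1640 with 10% FBS and 0.5 μg/mL puromycin. Under anaesthesia, 3×10^6 cells in 25 μL were injected into the pancreas of BALB/c nude mice. On day 7, luciferase substrate was given i.p. and mice were IVIS-imaged within 5 min, then grouped by bioluminescence. Dosing was i.v., Q3D × 6: 5% glucose, parent drug 10 mg/kg, or liposomal test compound 5 mg/kg. Mice were imaged on Days 17 and 27, followed by ex vivo organ imaging.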

The subject of data set [3] is AsPC-1 cells. Put plainly: MTT cytotoxicity assay. The data set is classed as cell-based. Conditions: Homo sapiens, ASPC1, 48 h, AsPC-1, 48 h incubation, 2×10^4 cells per well. The method, boiled down:
(§1)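 Seeding was 2×10^4 per well for AsPC-1 and 1×10^4 for PANC-1, BxPC-3, Mia PaCa-2 and SU.86.86; cells adhered for 24 h at 37°C in 5% CO2. Test compound was given at 0.01, 0.1, 1, 10 and 100 μM for 48 h. MTT (5 mg/mL stock in PBS) was added for 4 h, dissolved in DMSO, and read at 490 nm. Viability was calculated against drug-free cells and cell-free blanks. Mean ± SD, n = 3.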

Data set [4] has as its system AsPC-1 cells. In words: Cell cycle analysis by flow cytometry. The format is cell-based, Human. To be noted: AsPC-1, 10 μM, 24 h. In outline:
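AsPC-1 cells were seeded at 5×10^5 per well in 6-well plates and exposed to 10 μM test compound. They were then fixed overnight in cold 70% ethanol, stained with propidium iodide containing RNase A in the dark at room temperature, and analysed by flow cytometry for cell-cycle phase percentages. Mean ± SD, n = 3.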
A general note: Flow cytometry measures light scatter and fluorescence of single cells or particles in a stream.

In data set [5] the test system is AsPC-1 cells. Put plainly: Cellular accumulation by LC-MS/MS. The data set is classed as cell-based, Human. To be noted: AsPC-1, 10 μM, 48 h; Gem (Gem group), Gem and tcGem (LipotcGem group). The method, boiled down:
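AsPC-1 cells were seeded at 5×10^6 per 10 cm dish overnight and exposed to 10 μM test compound for 12, 24 or 48 h. Cells were washed, counted and sonicated at 4°C in methanol-water (1:1). Parent nucleoside and prodrug were quantified by LC-MS/MS on a C8 UPLC column. The gradient was water/acetonitrile with 0.1% formic acid at 0.2 mL/min.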

Data set [6] has as its system PANC-1 cells. Put plainly: MTT cytotoxicity assay. The format is cell-based, Human. In general terms: Formazan colour is commonly taken as a measure of viable cells.
Data set [7] has as its system Mia PaCa-2 cells. In words: MTT cytotoxicity assay. The data set is classed as cell-based. To be noted: Homo sapiens.
Data set [8] deals with SU.86.86 cells. Put plainly: MTT cytotoxicity assay. Conditions: Homo sapiens, SU.86.86, 48 h. The data set is classed as cell-based. In outline:
as §1

The test system of data set [9] is AsPC-1 subcutaneous xenograft. In words: Pharmacodynamics in AsPC-1 subcutaneous xenograft model. The format is in vivo, BALB/c nude mice. In outline:
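Female BALB/c nude mice (18–20 g) received 5×10^6 AsPC-1 cells subcutaneously in the right flank. At ~100 mm3 they were sorted by volume and randomised into three groups. Dosing was i.v., Q3D × 6: 5% glucose vehicle, parent drug 10 mg/kg, or liposomal test compound 5 mg/kg. Tumour volume and body weight were followed throughout. Tumours were weighed on Day 30, one week after the last dose, and organs were taken for H&E. n = 5.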

Data set [10] can be described thus: Tissue distribution in AsPC-1 tumor-bearing mice. The format is in vivo, BALB/c nude mice. To be noted: i.v. 38 μmol/kg. In outline: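 BALB/c nude mice carrying subcutaneous AsPC-1 tumours (5×10^6 cells, right flank; 300–500 mm3) received one i.v. bolus at an equimolar 38 μmol/kg (parent drug 10 mg/kg; liposomal prodrug 19 mg/kg). After cardiac perfusion, tumour, heart, liver, spleen, lung, kidney and pancreas were collected at 0.5, 4, 8, 12 and 24 h. Parent nucleoside and prodrug were measured by LC-MS/MS.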

Data set [11] has as its system BxPC-3 cells. Put plainly: MTT cytotoxicity assay. To be noted: Homo sapiens, BXPC-3, 48 h. The data set is classed as cell-based. In outline: as §1

Compound `Nc1ccn([C@@H]2O[C@H](CO)[C@@H](O)C2(F)F)c(=O)n1` [Gem, Gemcitabine] gave an invading cells in [1] of 129 ± 27 cells per field. Also, in data set [2] (Day 27, ex vivo), the “metastatic burden (bioluminescent signals, liver and intestine)” value is reported as “moderate”. Also, the “tumor inhibition rate (TIR)” value in data set [2] (orthotopic model, i.v. Q3D × 6, Gem 10 mg/kg, LipotcGem 5 mg/kg) is recorded as 50%. Moreover, the IC50 (in general, the concentration needed to halve the response being measured) in [3] is over 100 µM; in data set [6] (Homo sapiens, PANC-1, 48 h), over 100 µM; in data set [7] (MIA PaCa-2, 48 h), over 100 µM; in [7] (MIA PaCa-2, 72 h), 73.5 µM; in data set [8], over 100 µM; in data set [11] it was 4.35 µM. In addition, the “Percentage of cells (%) S” value in [4] was 35%. The intracellular accumulation in data set [5] was determined as 0.0015 nmol/10^6 cells. Also, in data set [6] (PANC-1, lower cell densities and extended exposure time), the cell viability entry is given as “above 50%”. The “tumor inhibition rate (TIR), tumor weight” value in data set [9] (Day 30, i.v. Q3D × 6, Gem 10 mg/kg, LipotcGem 5 mg/kg) worked out at 49%. In data set [9] (i.v. Q3D × 6, Gem 10 mg/kg, LipotcGem 5 mg/kg), the “tumor inhibition rate (TIR), tumor volume” value is recorded as 50%. The body weight result in [9] (subcutaneous model, throughout treatment) is on record as “No significant weight loss”. The compound further yielded a concentration in tumors in data set [10] (8 h, Gem (Gem group), Gem and tcGem (LipotcGem group)) of 0.004 µmol/g. In addition, the “Gem concentration in tumor tissues and plasma over time” value in data set [10] is given as “undetectable beyond 8 h”.
